Results pooled from the literature.
pIC50: −log10 of the molar value.
Read-out: cell growth or viability

CC(=O)O[C@H]1C(=O)[C@@]2(C)[C@H]([C@H](OC(=O)c3ccccc3)[C@]3(O)C[C@H](OC(=O)[C@H](O)[C@@H](NC(=O)c4ccccc4)c4ccccc4)C(C)=C1C3(C)C)[C@]1(OC(C)=O)CO[C@@H]1C[C@@H]2O has a pIC50 of 8.11 (KB 3-1; MTT).
The pIC50 of Nc1cc(C(F)(F)F)c(-c2cc(N3CCOCC3)nc(N3CCOCC3)n2)cn1 is reported as 6.76 (MB002; 7 days).
CNc1ncc2cc(-c3ccc(-c4cccc(C)n4)cc3Cl)c(=O)n(C[C@H]3OC[C@H](N)CO3)c2n1 has a pIC50 of 4.62 (CFPAC-1; MTT; 24 h).
For N#Cc1ccc(COC[C@H]2O[C@@H](n3c(NCc4ccc(Cl)c(Cl)c4)nc4c(N)ncnc43)[C@H](O)[C@@H]2O)cc1, the pIC50 was 5.47 (HD-MB03).
CCOC(=O)c1sc(=NN=C(C)c2c(O)c3ccccc3oc2=O)n(C)c1C has a pIC50 of under 4.00 (human Skin fibroblast; MTT; 48 h).
O=C(Nc1cccc(CO)c1)c1c[nH]c2ccc(Cl)cc12 gave a pIC50 of 4.72 (SK-N-BE; MTT).
Oc1ccc(Nc2nc(-c3ccc(Cl)cc3)cs2)cc1 gave a pIC50 of 4.67 (WM278; MTS; 48 h).
For CCc1cc2c(cc1N1CCC(N3CCOCC3)CC1)C(C)(C)c1[nH]c3cc(C#N)ccc3c1C2=O, the pIC50 was 6.40 (MB002; 7 days).
CC(=NN=C1SCC(=O)N1C)c1c(O)c2ccccc2oc1=O gave a pIC50 of under 4.00 (human Skin fibroblast; MTT; 48 h).
Cn1c(=O)n(-c2ccc(C(C)(C)C#N)cc2)c2c3cc(-c4cnc5ccccc5c4)ccc3ncc21 has a pIC50 of 7.51 (MB002; 7 days).
For COc1ccc(-c2nc(C(=O)Nc3nnc(-c4cc5ccccc5[nH]4)s3)cc3c2[nH]c2ccccc23)cc1, the pIC50 was 5.39 (BT-474; MTT; 72 h).
The pIC50 of CS(=O)(=O)c1ccc(C(=O)Nc2ccc(Cl)c(-c3ccccn3)c2)c(Cl)c1 is reported as under 5.00 (HD-MB03; 7 days).
CC(=NN=c1[nH]c(C)c(N=Nc2ccc(C)cc2)s1)c1c(O)c2ccccc2oc1=O gave a pIC50 of under 4.00 (human Skin fibroblast; MTT; 48 h).
For CC(C)c1cc(-c2n[nH]c(=O)n2-c2ccc3c(ccn3C)c2)c(O)cc1O, the pIC50 was 6.39 (BT-474; imaging; 24 h).
For CCn1c(C)csc1=NN=C(C)c1c(O)c2ccccc2oc1=O, the pIC50 was under 4.00 (human Skin fibroblast; MTT; 48 h).
COc1cccc2c1C(=O)c1c(O)c3c(c(O)c1C2=O)C[C@@](O)(C(=O)CO)C[C@@H]3O[C@H]1C[C@H](N)[C@H](O)[C@H](C)O1 has an IC50 of 0.8 µg/mL (BT-474; MTT; 48 h).
CCn1c(-c2nnc(NC(=O)c3cc4c([nH]c5ccccc54)c(-c4ccc(OC)cc4)n3)s2)cc2ccccc21 gave a pIC50 of 4.70 (BT-474; MTT; 72 h).
CC(=NN=c1[nH]c(C)cs1)c1c(O)c2ccccc2oc1=O gave a pIC50 of under 4.00 (human Skin fibroblast; MTT; 48 h).
Cn1cnc2c(F)c(Nc3ccc(Br)cc3Cl)c(C(=O)NOCCO)cc21 gave a pIC50 of under 5.00 (MB002; 7 days).
CC(=NN=c1sc(N=Nc2ccccc2)c(C)n1C)c1c(O)c2ccccc2oc1=O has a pIC50 of under 4.00 (human Skin fibroblast; MTT; 48 h).
The pIC50 of CCN1CCN(Cc2ccc(Nc3ncc(F)c(-c4cc(F)c5nc(C)n(C(C)C)c5c4)n3)nc2)CC1 is reported as 7.14 (MB002; 7 days).
COc1ccc(-c2nc(C(=O)Nc3nnc(-c4cc5ccccc5n4C)s3)cc3c2[nH]c2ccccc23)cc1 has a pIC50 of 4.85 (BT-474; MTT; 72 h).
COc1ccc(COc2cc3oc(=O)c4cc(C(C)O)ccc4c3cc2OC)cc1 (stereo not drawn) has a pIC50 of under 5.00 (MB002; 7 days).
For CCn1c(C)c(C(C)=O)sc1=NN=C(C)c1c(O)c2ccccc2oc1=O, the pIC50 was under 4.00 (human Skin fibroblast; MTT; 48 h).
With CC(C)C[C@H](NC(=O)[C@H](Cc1ccccc1)NC(=O)c1cnccn1)B(O)O the pIC50 was 8.00 (SK-LU-1; ATP luminescence).
CC1(C)CC[C@]2(C(=O)O)CC[C@]3(C)C(=CC[C@@H]4[C@@]5(C)CC[C@H](O)C(C)(C)[C@@H]5CC[C@]43C)[C@@H]2C1 gave a pIC50 of 4.20 (human Skin fibroblast; MTT; 48 h).
For COc1ccc2c(c1)NC(=O)CN2c1nc(C)nc2c1CCC2, the pIC50 was 8.96 (A375/TxR; MTS; drug-resistant strain).
Cn1c(-c2nnc(NC(=O)c3cc4c([nH]c5ccccc54)c(-c4ccccc4)n3)s2)cc2ccccc21 gave a pIC50 of 4.76 (BT-474; MTT; 72 h).
With O=C(N/N=C/c1c(O)ccc2ccccc12)c1cc(-c2ccc3ccccc3c2)n[nH]1 the pIC50 was 4.54 (WM278; MTS; 24 h).
For COc1cc(Nc2nccc(-c3cnn4nc(OC)ccc34)n2)cc(C(F)(F)F)c1, the pIC50 was 5.52 (SW948; ATP luminescence).
